This is an account of results in ChEMBL document CHEMBL4007450, “Development of 1,2,4-Oxadiazoles as Potent and Selective Inhibitors of the Human Deacetylase Sirtuin 2: Structure-Activity Relationship, X-ray Crystal Structure, and Anticancer Activity” (J Med Chem, 2017).

Active and inactive are the calls of the source. No cut-off for these calls is given here.

In experiment [1] the test system is U-937. The experiment can be described thus: Cell cycle arrest in human U937 cells assessed as accumulation at G2/M phase at 25 uM after 48 hrs by propidium iodide staining-based FACS analysis. It counts as functional.
Experiment [2] deals with U-937. The experiment can be described thus: Induction of apoptosis in human U937 cells assessed as pre-G1 accumulation at 5 to 50 uM after 48 hrs by propidium iodide staining-based FACS analysis. Format: functional, cell-based. The gist of the method: (§1)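 Leukemia cells (U937, NB4, HL-60, K562) were grown in RPMI-1640 with 10% FBS, 2 mM L-glutamine and antibiotics, then treated for 48 h at 5, 10, 25 and 50 μM. 2.5×10^5 cells were stained 30 min in the dark in hypotonic PI buffer (0.1% Triton X-100, 0.1% citrate, 50 µg/mL PI, RNase A). Apoptosis was scored as pre-G1 content by flow cytometry. Duplicates, mean ± SD.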

In experiment [3] the target is NAD-dependent protein deacylase sirtuin-5, mitochondrial (Homo sapiens) (UniProt Q9NXA8). The experiment can be described thus: Inhibition of human SIRT5 (34 to 302 residues) deacetylase activity expressed in Escherichia coli using Prx1 peptide as substrate up to 100 uM after 45 mins in presence of NAD+ by pNCA/GDH-based microplate spectrophotometric analysis.
Experiment [4] addresses T1, NAD-dependent protein deacetylase sirtuin-1 (Homo sapiens) (UniProt Q96EB6).
T1 sequence (whole entry): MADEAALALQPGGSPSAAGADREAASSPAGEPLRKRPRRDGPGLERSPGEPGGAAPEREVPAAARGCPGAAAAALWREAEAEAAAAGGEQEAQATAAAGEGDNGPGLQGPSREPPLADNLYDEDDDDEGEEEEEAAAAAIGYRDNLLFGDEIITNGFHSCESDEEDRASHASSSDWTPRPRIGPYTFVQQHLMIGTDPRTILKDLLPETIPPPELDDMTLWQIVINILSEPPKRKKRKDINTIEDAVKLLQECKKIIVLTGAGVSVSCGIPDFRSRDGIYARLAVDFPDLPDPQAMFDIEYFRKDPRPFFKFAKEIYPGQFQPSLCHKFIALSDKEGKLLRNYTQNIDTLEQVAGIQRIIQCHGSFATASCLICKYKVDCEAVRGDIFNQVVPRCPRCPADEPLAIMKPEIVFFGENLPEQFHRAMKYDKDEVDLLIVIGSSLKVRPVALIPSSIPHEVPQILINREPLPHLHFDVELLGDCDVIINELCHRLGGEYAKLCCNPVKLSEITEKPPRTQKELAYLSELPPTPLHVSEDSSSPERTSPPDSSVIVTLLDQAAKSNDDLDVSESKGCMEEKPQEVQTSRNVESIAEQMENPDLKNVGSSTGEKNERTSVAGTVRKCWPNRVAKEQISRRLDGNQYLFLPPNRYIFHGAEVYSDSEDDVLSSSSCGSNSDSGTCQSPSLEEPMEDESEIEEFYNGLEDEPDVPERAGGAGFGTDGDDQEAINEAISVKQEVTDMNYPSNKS
The experiment can be described thus: Inhibition of human full length SIRT1 activity expressed in Escherichia coli using p53 peptide as substrate up to 100 uM after 45 mins in presence of NAD+ by pNCA/GDH-based microplate spectrophotometric analysis. The gist of the method: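 Full-length Sirt1 at 2 µM with p53 peptide RHKacKLMFK as substrate. Activity was measured in the same coupled pNCA/GDH mix as for Sirt2 (α-ketoglutarate, NADPH, Na-phosphate pH 7.8, 3% DMSO), following NADPH oxidation at 340 nm at 20 °C for 45 min. Compounds were tested up to 100 µM.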

The test system of experiment [5] is MDA-MB-231. The experiment can be described thus: Induction of apoptosis in human MDA-MB-231 cells assessed as pre-G1 accumulation at 5 to 50 uM after 48 hrs by propidium iodide staining-based FACS analysis. Format: functional, cell-based. The gist of the method: (§2)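 MDA-MB-231 breast cancer cells were grown in DMEM with 10% FBS, 2 mM L-glutamine and antibiotics, then exposed for 48 h at 5, 10, 25 or 50 μM. 2.5×10^5 cells were stained in hypotonic buffer with 50 µg/mL PI, 0.1% Triton X-100, 0.1% citrate and RNase A for 30 min in the dark. Pre-G1 fraction was measured by flow cytometry. Biological duplicates, mean ± SD.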

The target in experiment [6] is T2, NAD-dependent protein deacetylase sirtuin-2 (Homo sapiens, UniProt Q8IXJ6).
T2 sequence (Q8IXJ6 whole entry): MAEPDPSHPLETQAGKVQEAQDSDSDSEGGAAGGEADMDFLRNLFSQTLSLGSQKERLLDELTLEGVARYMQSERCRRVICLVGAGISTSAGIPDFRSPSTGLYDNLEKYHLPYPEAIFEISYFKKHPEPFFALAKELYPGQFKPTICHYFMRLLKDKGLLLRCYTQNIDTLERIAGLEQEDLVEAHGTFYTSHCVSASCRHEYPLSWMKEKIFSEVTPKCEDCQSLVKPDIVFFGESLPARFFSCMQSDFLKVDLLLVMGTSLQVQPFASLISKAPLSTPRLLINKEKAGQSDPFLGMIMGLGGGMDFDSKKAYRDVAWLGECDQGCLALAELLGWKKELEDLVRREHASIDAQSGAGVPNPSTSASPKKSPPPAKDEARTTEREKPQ

For experiment [7], the target named is T3, NAD-dependent protein deacetylase sirtuin-3, mitochondrial (Homo sapiens) (UniProt Q9NTG7).
T3 sequence (whole entry): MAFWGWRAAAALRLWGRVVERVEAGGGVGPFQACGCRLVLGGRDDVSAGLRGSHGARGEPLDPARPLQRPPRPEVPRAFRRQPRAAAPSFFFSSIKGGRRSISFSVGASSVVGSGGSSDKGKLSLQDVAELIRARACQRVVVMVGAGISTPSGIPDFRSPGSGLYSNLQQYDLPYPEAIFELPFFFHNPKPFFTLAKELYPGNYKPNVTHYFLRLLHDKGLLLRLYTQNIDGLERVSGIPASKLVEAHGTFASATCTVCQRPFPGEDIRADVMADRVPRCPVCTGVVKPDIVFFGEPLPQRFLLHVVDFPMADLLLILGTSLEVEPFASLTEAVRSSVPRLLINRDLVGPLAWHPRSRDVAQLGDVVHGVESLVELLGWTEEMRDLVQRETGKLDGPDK
The experiment can be described thus: Inhibition of human SIRT3 (114 to 380 residues) activity expressed in Escherichia coli using AceCS2 peptide as substrate up to 100 uM after 45 mins in presence of NAD+ by pNCA/GDH-based microplate spectrophotometric analysis. In short, it runs like this: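 Same pNCA/GDH-coupled 340 nm NADPH read-out as the Sirt2 assay, using 20 mM Na-phosphate pH 7.8 with 3% DMSO at 20 °C for 45 min. Sirt3 (114-380) was used at 5 µM with AceCS2 peptide TRSGacKVMR as substrate. Inhibitors were tested up to 100 µM.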

The test system of experiment [8] is K562. The experiment can be described thus: Induction of apoptosis in human K562 cells assessed as pre-G1 accumulation at 5 to 50 uM after 48 hrs by propidium iodide staining-based FACS analysis. Format: functional, cell-based. The gist of the method:
as §1

For experiment [9], the target named is NAD-dependent protein deacylase sirtuin-5, mitochondrial (Homo sapiens) (UniProt Q9NXA8). The experiment can be described thus: Inhibition of human SIRT5 (34 to 302 residues) desuccinylase activity expressed in Escherichia coli using peptide as substrate up to 100 uM after 45 mins in presence of NAD+ by pNCA/GDH-based microplate spectrophotometric analysis.
The subject of experiment [10] is U-937. The experiment can be described thus: Effect on cell cycle arrest in human U937 cells at 25 uM after 48 hrs by propidium iodide staining-based FACS analysis. Format: functional.
The subject of experiment [11] is NB-4. The experiment can be described thus: Induction of apoptosis in human NB4 cells assessed as pre-G1 accumulation at 5 to 50 uM after 48 hrs by propidium iodide staining-based FACS analysis. Format: functional, cell-based. In short, it runs like this:
as §1

The target in experiment [12] is T4, NAD-dependent protein deacetylase sirtuin-2 (Homo sapiens) (UniProt Q8IXJ6).
T4 sequence (whole entry): T2 sequence (Q8IXJ6 whole entry)
The experiment can be described thus: Inhibition of human N-terminal His6-SUMO-tagged SIRT2 catalytic domain (43 to 356 residues) deacetylase activity expressed in Escherichia coli using alpha-tubulin-acetylLys40 peptide as substrate at 100 uM after 45 mins in presence of NAD+ by pNCA/GDH-based microplate spectrophotometric analysis. In short, it runs like this:
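Continuous coupled assay: Sirt2 product nicotinamide is converted by pNCA/GDH, and NADPH oxidation is read at 340 nm. Compounds were tested at 10 and 100 μM. Background was taken without peptide or NAD+.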

Experiment [13] deals with HL-60. The experiment can be described thus: Induction of apoptosis in human HL60 cells assessed as pre-G1 accumulation at 5 to 50 uM after 48 hrs by propidium iodide staining-based FACS analysis. It counts as functional, cell-based. The gist of the method:
as §1

Experiment [14] concerns NB-4. The experiment can be described thus: Antiproliferative activity against human NB4 cells harboring PML-RARalpha [t(15;17)(q22;q12)] mutant assessed as cell growth inhibition after 48 hrs by WST1 assay. Format: functional, cell-based. Conditions: NB-4, 48 h. The gist of the method: (§3)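 WST-1 proliferation assay. Cells plated in triplicate at 5×10^3 cells/well and exposed to increasing compound concentrations for 48 h at 37 °C, 5% CO2. WST-1 reagent was then added for 1 h. IC50 was obtained by nonlinear regression of each cell line's dose-response curve.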

The test system of experiment [15] is K562. The experiment can be described thus: Induction of apoptosis in human K562 cells assessed as pre-G1 accumulation at 25 uM after 48 hrs by propidium iodide staining-based FACS analysis. Format: functional. In short, it runs like this: as §1
For a further experiment, the system named is Kasumi 1. The experiment can be described thus: Antiproliferative activity against human Kasumi-1 cells harboring AML1-ETO [t(8:21)] mutant assessed as cell growth inhibition after 48 hrs by WST1 assay. It counts as functional, cell-based. To be noted: Kasumi 1, 48 h. The gist of the method: as §3
In the next experiment the test system is KARPAS-299. The experiment can be described thus: Antiproliferative activity against human KARPAS299 cells harboring NPM1/ALK, [t(2;5)(p23;q35)] mutant assessed as cell growth inhibition after 48 hrs by WST1 assay. Format: functional, cell-based. Conditions: KARPAS-299, 48 h. In short, it runs like this: as §3
The test system of a further experiment is OCI-AML-3. The experiment can be described thus: Antiproliferative activity against human OCI-AML3 cells harboring NPM1c+, DNMT3A R882C mutant assessed as cell growth inhibition after 48 hrs by WST1 assay. It counts as functional, cell-based. Conditions: OCI-AML-3, 48 h. In short, it runs like this:
as §3

For experiment [16], the system named is U-937. The experiment can be described thus: Antiproliferative activity against human U937 cells harboring p53+/- assessed as cell growth inhibition after 48 hrs by WST1 assay. Conditions: U-937, 48 h. It counts as functional, cell-based. In short, it runs like this: as §3
Experiment [17] concerns NB-4. The experiment can be described thus: Induction of apoptosis in human NB4 cells assessed as pre-G1 accumulation at 25 uM after 48 hrs by propidium iodide staining-based FACS analysis. It counts as functional. In short, it runs like this: as §1
Experiment [18] can be described thus: Antiproliferative activity against human IMS-M2 cells harboring NPM1c+ assessed as cell growth inhibition after 48 hrs by WST1 assay. Conditions: IMS-M2, 48 h. It counts as functional, cell-based. In short, it runs like this:
as §3

Experiment [19] deals with MDA-MB-231. The experiment can be described thus: Induction of apoptosis in human MDA-MB-231 cells assessed as pre-G1 accumulation at 25 uM after 48 hrs by propidium iodide staining-based FACS analysis. It counts as functional. The gist of the method:
as §2

In a further experiment the test system is OCI-AML2. The experiment can be described thus: Antiproliferative activity against human OCI-AML2 cells harboring DNMT3A R635W mutant assessed as cell growth inhibition after 48 hrs by WST1 assay. To be noted: OCI-AML2, 48 h. It counts as functional, cell-based. In short, it runs like this:
as §3

Experiment [20] concerns HL-60. The experiment can be described thus: Antiproliferative activity against human p53 deficient HL60 cells assessed as cell growth inhibition after 48 hrs by WST1 assay. It counts as functional, cell-based. To be noted: HL-60, 48 h. In short, it runs like this: as §3
The subject of the next experiment is MV4-11. The experiment can be described thus: Antiproliferative activity against human MV4-11 cells harboring FLT3-ITD [t(4;11)(q21;q23)], MLL/MLLT2(AF4) mutant assessed as cell growth inhibition after 48 hrs by WST1 assay. Conditions: MV4-11, 48 h. Format: functional, cell-based. The gist of the method:
as §3

Experiment [21] has as its system U-937. The experiment can be described thus: Cell cycle arrest in human U937 cells assessed as accumulation at S phase at 25 uM after 48 hrs by propidium iodide staining-based FACS analysis. It counts as functional.

Sequence of NAD-dependent protein deacylase sirtuin-5, mitochondrial (Homo sapiens) (Q9NXA8 37-310 limits assumed): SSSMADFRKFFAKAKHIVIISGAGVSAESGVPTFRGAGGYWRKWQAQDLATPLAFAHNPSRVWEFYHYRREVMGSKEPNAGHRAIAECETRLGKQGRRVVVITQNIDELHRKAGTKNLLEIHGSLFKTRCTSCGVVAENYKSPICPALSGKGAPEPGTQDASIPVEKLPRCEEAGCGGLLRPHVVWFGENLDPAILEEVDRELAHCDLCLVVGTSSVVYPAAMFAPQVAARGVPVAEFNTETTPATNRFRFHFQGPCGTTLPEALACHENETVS

Take `Clc1ccc(-c2noc(CBr)n2)cc1`: the outcome in the experiment on U-937 [1] was Active.
Regarding `Clc1ccc(-c2noc(CCCBr)n2)cc1`, the result in the experiment on U-937 [2], in the experiment with MDA-MB-231 [5], in the experiment with K562 [8], with U-937 [10], with NB-4 [11] and in the experiment on HL-60 [13] was inactive. The inhibition entry in experiment [3], in experiment [4], in experiment [7] and in experiment [9] was “inactive” throughout. In addition, in experiment [6], inhibition was half-maximal at 2.5 µM (IC50). Also, in experiment [12], the inhibition entry was “Active”.
On to `COc1ccc(-c2noc(CCCBr)n2)cc1`, for which the IC50 with NB-4 [14] is 12 µM; in experiment [6], 10.4 µM; in the experiment on Kasumi 1, 10.3 µM; in the experiment with KARPAS-299, 36 µM; with OCI-AML-3 it was 62 µM; in the experiment on U-937 [16], 25 µM. In addition, the IC50 in experiment [18] is 18.4 µM; in the experiment with OCI-AML2, 37 µM; in the experiment on HL-60 [20], 30 µM; with MV4-11, 16 µM. Further, the Activity in the experiment on K562 [15], in the experiment with NB-4 [17] and in the experiment with MDA-MB-231 [19] was more than 80% in each case. Besides, in the experiment on U-937 [21], the outcome was Active.
